According to PubChem BioAssay AID821 (SRMLSC, 2007):
Calls of active or inactive are those of the source.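 The calls were made as follows: active = compounds whose fitted half-maximal concentration for reducing fibroblast viability is 100 µM or lower; inactive = the rest.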

Experiment: inhibition of LL 47 lung fibroblast growth, concentration-response curve, selectivity screen for endothelial cell growth inhibitor project, cellular system, ATP luminescence readout (AID 821);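 also: 100% = median of untreated cell-only wells and 0% = no luminescence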
Conditions: LL 47 lung fibroblast viability, ATP luminescence; at 20 µM (top of the series)
Summary of the method: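 Assay system: LL 47 human lung fibroblast cells | Amount: 1,150 cells/well | Schedule: 72 h exposure, 37 °C | Measured by: CellTiter-Glo luminescence | Measure: Percent viability relative to untreated wells, EC50 via 4-parameter fit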
In the case of `Cc1ccc(C(=O)Nc2ncc(Cc3ccccc3)s2)o1`, the viability is reported as 103% (inactive).
With `Cc1nn(C)c(C)c1NC(=O)CSc1nc(C2CC2)nc2c1cnn2-c1ccccc1` the viability was 108% (inactive).
For `Cc1ccc2c(c1)c1cccc3c1n2CCN3CCC(N)=O`, the viability was 89% (inactive).
With `C=CCn1c(SCC(=O)NC(=O)NCc2ccco2)nc2sc(CC)cc2c1=O` the viability was 87.4% (inactive).
For `c1ccc(-c2nccc(-c3ccc(-n4cnc5ccccc54)cc3)n2)cc1`, the viability was 115% (inactive).
In the case of `O=C(Nc1ccc2nn(-c3ccccc3)nc2c1)c1ccc2c(c1)OCO2`, the viability is reported as 121% (inactive).
For `CCn1c(=N)n(CC(=O)C23CC4CC(CC(C4)C2)C3)c2ccccc21`, the viability was 86% (inactive).
For `Cc1cc(C)n(-c2nc(SCC(=O)N3CCCC3)c3c4c(sc3n2)CCCC4)n1`, the viability was 113% (inactive).
In the case of `CCn1nc(C(=O)NC2=NCCS2)c2ccccc2c1=O`, the viability is reported as 103% (inactive).
For `COC(=O)c1cc(NC(=O)c2c(Cl)nc3sccn23)cc(C(=O)OC)c1`, the viability was 91.8% (inactive).
In the case of `Nc1c(C(=O)Nc2ccc3c(c2)OCCO3)nnn1CCc1ccccc1`, the viability is reported as 82.1% (inactive).
With `Cc1ccc(Cn2c(=S)[nH]c3ccc(N4CCOCC4)cc3c2=O)o1` the viability was 85% (inactive).
With `CC1(c2ccccc2)CC(C)(C)N2C(=O)C3(C(C#N)=C(N)Oc4cc(O)ccc43)c3cccc1c32` (centres undefined) the viability was 87.7% (inactive).
For `CCOC(=O)c1c(NC(=O)COc2ncnc3sccc23)sc2c1CCC2`, the viability was 83.6% (inactive).
In the case of `CCCSc1nc2c(cnn2-c2ccc(C)cc2)c(=O)[nH]1`, the viability is reported as 93.1% (inactive).
With `CCCC(=O)Nc1cccc(-c2nc3cc(C)c(C)cc3o2)c1` the viability was 104% (inactive).
With `N=C1C(c2nc(-c3ccc(Cl)cc3)cs2)=C(O)CN1CCCN1CCOCC1` the viability was 118% (inactive).
In the case of `CCOc1cc(/C=C\c2[nH]c(=O)[nH]c(=O)c2[N+](=O)[O-])ccc1OC(C)CC` (centres undefined), the viability is reported as 90.9% (inactive).
For `Cc1sc2nc(SCC(=O)c3cccs3)n(Cc3ccco3)c(=O)c2c1C`, the viability was 87% (inactive).
With `Cc1ccc(S(=O)(=O)c2c(C)nn(C(C)(C)C)c2OC(=O)c2ccco2)cc1` the viability was 108% (inactive).
In the case of `COc1ccc(-n2c(SCC(=O)Nc3sc4c(c3C#N)CCCC4)nnc2-c2ccc(O)cc2)cc1`, the viability is reported as 94.1% (inactive).
In the case of `O=C(Nc1cccc(-c2nc3ncccc3o2)c1)c1cc2ccccc2o1`, the viability is reported as 116% (inactive).
For `Cc1ccc(C)c(C(C)NC(=O)C2C3CCC(O3)C2C(=O)O)c1` (centres undefined), the viability was 94.5% (inactive).
In the case of `Oc1ccc2oc3c(c2c1/C=N/n1cnnc1)CCCC3`, the viability is reported as 99.5% (inactive).
In the case of `CC[n+]1cc(-c2ccccc2)nc(N2CCOCC2)n1`, the viability is reported as 99.9% (inactive).
With `CC(=O)n1cc(-c2ccncc2)c2ccccc21` the viability was 98.4% (inactive).
With `Cc1cc(NC(=O)COC(=O)C(Nc2ccc(C(F)(F)F)cc2Cl)C(C)C)no1` (centres undefined) the viability was 90.8% (inactive).
With `CCOc1ccc(NC(=S)Nc2ccc(C)c([N+](=O)[O-])c2)cc1` the viability was 121% (inactive).
For `CC1=C(C(=O)OC2CCCCCCC2)C(c2cc3c(cc2Br)OCO3)CC(=O)N1` (centres undefined), the viability was 82.2% (inactive).
With `CC(C(=O)N1CCOCC1)N1C(=O)c2ccccc2C1=O` (centres undefined) the viability was 117% (inactive).
For `O=S(=O)(Nc1cccnc1)c1ccc(C2CCCCC2)cc1`, the viability was 100% (inactive).
With `CCOC(=O)c1ccc(NC(=O)CCc2nc(-c3cccc(C)c3)no2)cc1` the viability was 107% (inactive).
For `Cc1nc2cc(N3CCCCC3)c(NC(=O)c3cccnc3)cc2c(=O)n1Cc1ccccc1`, the viability was 91.8% (inactive).
With `CCN1CCN(c2ncc(C(=O)Nc3cc(Cl)c(OC)cc3OC)c3ccccc23)CC1` the viability was 103% (inactive).
For `O=C(CSc1nnc(-c2cc(-c3cccs3)nc3ccccc23)o1)NC1CCCCC1`, the viability was 98.4% (inactive).
With `COc1cc(N=c2ssnc2Cl)c(OC)cc1Cl` the viability was 88.6% (inactive).
In the case of `CCOC(=O)c1c(C)[nH]c(C(=O)OC/C(O)=C(\C#N)c2nc3ccccc3[nH]2)c1C`, the viability is reported as 113% (inactive).
With `CCOC(=O)c1ccc2c(c1)NC(=O)C(N1CCN(c3ccc(OC)cc3)CC1)S2` (centres undefined) the viability was 84.9% (inactive).
For `COc1ccc(NC(=O)c2ccccc2NC(=O)COc2ccccc2)cc1`, the viability was 93.3% (inactive).
In the case of `OCCN1CCN(c2nc(-c3ccccc3)c3cc(Cl)ccc3n2)CC1`, the viability is reported as 85% (inactive).
In the case of `CCCCC(=O)O[C@H]1CC[C@H]2[C@@H]3CCc4cc(O)ccc4[C@H]3CC[C@]12C`, the viability is reported as 84% (inactive).
For `COc1ccc(Cl)c(N2CCN(CCCNC(=O)Nc3ccc(C)cc3)CC2)c1`, the viability was 84.9% (inactive).
With `Brc1ccc(-c2csc(NNC3=NCCCCC3)n2)cc1` the viability was 90.2% (inactive).
With `CC(/C=N/n1cnnc1)=C\c1ccccc1` the viability was 109% (inactive).
For `Cc1cccc(C)c1N1CCN(c2ccc3nnc(C(F)(F)F)n3n2)CC1`, the viability was 81.7% (inactive).
For `COc1ccc(NC(=O)CSc2nnc(-c3cccs3)n2-c2ccccc2)cc1`, the viability was 105% (inactive).
In the case of `Cc1nc(C)c(-c2csc(Nc3cccnc3)n2)s1`, the viability is reported as 87.8% (inactive).
In the case of `COCCn1c(C)cc(C(=O)CSc2nc3ccccc3o2)c1C`, the viability is reported as 129% (inactive).
For `CCOC(=O)c1c(NC(=O)C2COc3ccccc3O2)sc(C(C)=O)c1C` (centres undefined), the viability was 104% (inactive).
With `Cc1cccc(Nc2nc(NCc3ccco3)nc(N3CCOCC3)n2)c1` the viability was 80.4% (inactive).
For `CCOC(=O)c1c(N)sc2c(OC)c(Br)ccc12`, the viability was 109% (inactive).
In the case of `CC1=C(SCCC#N)S/C(=C2\SC(C)=C(SCCC#N)S2)S1`, the viability is reported as 112% (inactive).
For `Cc1cc(C(=O)Nc2nc3ccc(S(C)(=O)=O)cc3s2)c(C)o1`, the viability was 92.9% (inactive).
With `COc1cccc(C(=O)CSc2nnc(-c3cc(OC)cc(OC)c3)o2)c1` the viability was 91.3% (inactive).
In the case of `Cc1cc2nc(C3CCN(CC4COc5ccccc5O4)CC3)[nH]c2cc1C` (centres undefined), the viability is reported as 88.5% (inactive).
In the case of `Cc1ccc(-n2nnnc2SCC(=O)Nc2ccc3c(c2)COC3=O)cc1C`, the viability is reported as 94.5% (inactive).
For `COC(=O)c1cc(COc2ccc3c(c2)oc(=O)c2ccccc23)c(C)o1`, the viability was 120% (inactive).
With `CCN(CC(O)Cn1c2ccccc2c2ccccc21)S(=O)(=O)c1ccc(C)cc1` (centres undefined) the viability was 96.4% (inactive).
In the case of `Clc1ccc(Cn2cc(/C=N/n3cnnc3)c3ccccc32)c(Cl)c1`, the viability is reported as 99% (inactive).
With `CCn1c(Cc2ccc(OC)cc2)nnc1SCC(=O)Nc1cccc(C(=O)OC)c1` the viability was 96.9% (inactive).
In the case of `Cc1nc2sccn2c(=O)c1CCN1CCC(=C(c2ccc(F)cc2)c2ccc(F)cc2)CC1`, the viability is reported as 91.4% (inactive).
In the case of `O=C(CCSc1ccc(Cl)cc1)N1CCN(c2ncccn2)CC1`, the viability is reported as 96.4% (inactive).
For `Cn1c(=O)c2cc(NCc3ccccc3)nnc2n(C)c1=O`, the viability was 100% (inactive).
For `C=CCOC(=O)C1=C(C)NC(SCC(=O)Nc2nccs2)=C(C#N)C1c1cccs1` (centres undefined), the viability was 91.3% (inactive).
With `CC1(C)Cc2c(C#N)c(N3CCN(C(=O)c4ccco4)CC3)nc(Cc3ccccc3)c2CO1` the viability was 87.4% (inactive).
With `CCCCC[n+]1ccn(C2=C([O-])c3ccccc3C(=O)/C2=N\S(=O)(=O)c2ccccc2)c1` the viability was 86.4% (inactive).
With `Cc1ccc2[nH]c3c(NCc4ccco4)ncnc3c2c1` the viability was 85.1% (inactive).
In the case of `Cc1cccc(N2CCN(C(=O)c3ccc4nc(-c5ccco5)c(-c5ccco5)nc4c3)CC2C)c1` (centres undefined), the viability is reported as 105% (inactive).
For `CCc1ccc(-c2nc(CN3CCC(C(=O)NCc4ccc(F)cc4)CC3)c(C)o2)cc1`, the viability was 103% (inactive).
